Source: ChEMBL document CHEMBL1926642, “Relevance of the C-5 position to schweinfurthin induced cytotoxicity” (2011)

Experiments:
Type in all cases: functional
UO-31 = test: Growth inhibition of human UO31 cells after 48 hrs by sulforhodamine B assay; settings: UO-31, 48 h
PC-3 = test: Growth inhibition of human PC3 cells after 48 hrs by sulforhodamine B assay; settings: PC-3, 48 h
SK-MEL-28 = test: Growth inhibition of human SK-MEL-28 cells after 48 hrs by sulforhodamine B assay; settings: SK-MEL-28, 48 h
NCI-H460 = test: Growth inhibition of human NCI-H460 cells after 48 hrs by sulforhodamine B assay; settings: NCI-H460, 48 h
K562 = test: Growth inhibition of human K562 cells after 48 hrs by sulforhodamine B assay; settings: K562, 48 h
OVCAR-8 = test: Growth inhibition of human OVCAR8 cells after 48 hrs by sulforhodamine B assay; settings: OVCAR-8, 48 h
SF-295 = test: Growth inhibition of human SF295 cells after 48 hrs by sulforhodamine B assay; settings: SF-295, 48 h
SNB-19 = test: Growth inhibition of human SNB19 cells after 48 hrs by sulforhodamine B assay; settings: SNB-19, 48 h
HL-60(TB) [1] = test: Growth inhibition of human HL-60(TB) cells after 48 hrs by sulforhodamine B assay; settings: HL-60, 48 h
How it was run: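 Run in the NCI 60 cell-line screen as the full 5-dose assay that follows initial single-dose testing; GI50 is read from the dose series.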

MCF7 = test: Growth inhibition of human MCF7 cells after 48 hrs by sulforhodamine B assay; settings: MCF7, 48 h
MDA-MB-435 [2] = test: Growth inhibition of human MDA-MB-435 cells after 48 hrs by sulforhodamine B assay; settings: MDA-MB-435, 48 h
EKVX = test: Growth inhibition of human EKVX cells after 48 hrs by sulforhodamine B assay
OVCAR-5 = test: Growth inhibition of human OVCAR5 cells after 48 hrs by sulforhodamine B assay; settings: OVCAR-5, 48 h
HCT-116 = test: Growth inhibition of human HCT116 cells after 48 hrs by sulforhodamine B assay; settings: HCT-116, 48 h
CCRF-CEM = test: Growth inhibition of human CCRF-CEM cells after 48 hrs by sulforhodamine B assay
NCI-H23 = test: Growth inhibition of human NCI-H23 cells after 48 hrs by sulforhodamine B assay; settings: NCI-H23, 48 h
[3] = Growth inhibition of human Hs 578T cells after 48 hrs by sulforhodamine B assay
DU-145 = test: Growth inhibition of human DU145 cells after 48 hrs by sulforhodamine B assay; settings: DU-145, 48 h
Malme-3M = test: Growth inhibition of human MALME-3M cells after 48 hrs by sulforhodamine B assay
SNB-75 = test: Growth inhibition of human SNB75 cells after 48 hrs by sulforhodamine B assay; settings: SNB-75, 48 h
UACC-257 = test: Growth inhibition of human UACC257 cells after 48 hrs by sulforhodamine B assay; settings: UACC-257, 48 h
HOP-92 = test: Growth inhibition of human HOP92 cells after 48 hrs by sulforhodamine B assay; settings: HOP-92, 48 h
A549 = test: Growth inhibition of human A549 cells after 48 hrs by sulforhodamine B assay; settings: A549, 48 h
SR = test: Growth inhibition of human SR cells after 48 hrs by sulforhodamine B assay
SF-268 = test: Growth inhibition of human SF268 cells after 48 hrs by sulforhodamine B assay; settings: SF-268, 48 h
SK-OV-3 = test: Growth inhibition of human SKOV3 cells after 48 hrs by sulforhodamine B assay; settings: SK-OV-3, 48 h
RPMI-8226 = test: Growth inhibition of human RPMI8226 cells after 48 hrs by sulforhodamine B assay; settings: RPMI-8226, 48 h
SF-539 = test: Growth inhibition of human SF539 cells after 48 hrs by sulforhodamine B assay; settings: SF-539, 48 h
MDA-MB-435 [4] = test: Cytotoxicity against human MDA-MB-435 cells assessed as cell growth at 10 uM after 48 hrs by sulforhodamine B assay relative to control; settings: MDA-MB-435, 48 h, read-out: Activity
How it was run: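 Compounds went through the NCI 60 cell-line screen, whose current protocol tests first at a single dose.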

HL-60(TB) [5] = test: Cytotoxicity against human HL-60(TB) cells assessed as cell growth at 10 uM after 48 hrs by sulforhodamine B assay relative to control; settings: HL-60, 48 h, read-out: Activity
How it was run: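 Tested in the NCI 60 cell-line screen, where the current protocol starts with testing at a single dose.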

UACC-62 = test: Cytotoxicity against human UACC62 cells assessed as cell growth at 10 uM after 48 hrs by sulforhodamine B assay relative to control; settings: UACC-62, 48 h, read-out: Activity
[6] = read-out: pLC50 (the source's name) (converted)

COc1cc(/C=C/c2cc(O)c3c(c2)C[C@@H]2C(C)(C)[C@H](O)CC[C@@]2(C)O3)cc(O)c1C/C=C(\C)CCC=C(C)C
GI50 (UO-31): 0.178 µM | LC50 (UO-31): 37.2 µM | TGI (UO-31; read-out: pTGI (converted)): 11.5 µM | GI50 (PC-3): 0.372 µM | CC50 (PC-3; [6]): 41.7 µM | TGI (PC-3; read-out: pTGI (converted)): 5.25 µM | GI50 (SK-MEL-28): 1 µM | CC50 (SK-MEL-28; [6]): 7.94 µM | TGI (SK-MEL-28; read-out: pTGI (converted)): 2.75 µM | GI50 (NCI-H460): 0.339 µM | LC50 (concentration killing 50% of cells) (NCI-H460): 64.6 µM | TGI (NCI-H460; read-out: pTGI (converted)): 9.12 µM | GI50 (K562): 0.263 µM | LC50 (K562): 100 µM | TGI (K562; read-out: pTGI (converted)): 6.92 µM | GI50 (OVCAR-8): 2.82 µM | LC50 (OVCAR-8): 51.3 µM | TGI (OVCAR-8; read-out: pTGI (converted)): 12.6 µM | LC50 (SF-295): 26.9 µM | GI50 (SF-295; read-out: GI50): 0.022 µM | GI50 (SF-295; read-out: pGI50 (converted)): 0.024 µM | TGI (SF-295; read-out: pTGI (converted)): 0.195 µM | GI50 (SNB-19): 2.88 µM | LC50 (SNB-19): 42.7 µM | TGI (SNB-19; read-out: pTGI (converted)): 17.8 µM | GI50 (HL-60(TB) [1]): 0.0468 µM | CC50 (HL-60(TB) [1]; [6]): 37.2 µM | TGI (HL-60(TB) [1]; read-out: pTGI (converted)): 1.45 µM | GI50 (MCF7): 0.309 µM | LC50 (MCF7): 29.5 µM | TGI (MCF7; read-out: pTGI (converted)): 3.47 µM | GI50 (MDA-MB-435 [2]): 0.794 µM | LC50 (MDA-MB-435 [2]): 34.7 µM | TGI (MDA-MB-435 [2]; read-out: pTGI (converted)): 5.01 µM | GI50 (EKVX): 0.977 µM | LC50 (50% lethal concentration) (EKVX): 36.3 µM | TGI (EKVX; read-out: pTGI (converted)): 10.2 µM | GI50 (OVCAR-5): 2.51 µM | LC50 (OVCAR-5): 45.7 µM | TGI (OVCAR-5; read-out: pTGI (converted)): 13.2 µM | GI50 (HCT-116): 0.603 µM | LC50 (HCT-116): 6.31 µM | TGI (HCT-116; read-out: pTGI (converted)): 2.34 µM | GI50 (CCRF-CEM): 0.12 µM | LC50 (CCRF-CEM): 100 µM | TGI (CCRF-CEM; read-out: pTGI (converted)): 4.37 µM | GI50 (NCI-H23): 1.51 µM | LC50 (NCI-H23): 26.3 µM | TGI (NCI-H23; read-out: pTGI (converted)): 4.47 µM | GI50 [3]: 0.0372 µM | CC50 [3, 6]: 26.9 µM | TGI ([3]; read-out: pTGI (converted)): 0.776 µM | GI50 (DU-145): 2 µM | LC50 (DU-145): 77.6 µM | TGI (DU-145; read-out: pTGI (converted)): 11.7 µM | GI50 (Malme-3M): 1.95 µM | LC50 (Malme-3M): 30.9 µM | TGI (Malme-3M; read-out: pTGI (converted)): 5.13 µM | GI50 (SNB-75): 0.123 µM | LC50 (SNB-75): 33.9 µM | TGI (SNB-75; read-out: pTGI (converted)): 6.31 µM | GI50 (UACC-257): 7.59 µM | LC50 (UACC-257): 61.7 µM | TGI (UACC-257; read-out: pTGI (converted)): 23.4 µM | GI50 (HOP-92): 2.29 µM | LC50 (HOP-92): 50.1 µM | TGI (HOP-92; read-out: pTGI (converted)): 6.61 µM | LC50 (A549): 40.7 µM | GI50 (A549; read-out: GI50): 0.72 µM | GI50 (A549; read-out: pGI50 (converted)): 0.955 µM | TGI (A549; read-out: pTGI (converted)): 10.7 µM | GI50 (SR): 0.288 µM | LC50 (SR): 100 µM | TGI (SR; read-out: pTGI (converted)): 4.07 µM | GI50 (SF-268): 1.35 µM | LC50 (SF-268): 42.7 µM | TGI (SF-268; read-out: pTGI (converted)): 5.13 µM | GI50 (SK-OV-3): 1.38 µM | LC50 (SK-OV-3): 38 µM | TGI (SK-OV-3; read-out: pTGI (converted)): 14.8 µM | GI50 (RPMI-8226): 0.0105 µM | LC50 (RPMI-8226): 100 µM | TGI (RPMI-8226; read-out: pTGI (converted)): 0.347 µM | GI50 (SF-539): 0.0525 µM | LC50 (SF-539): 6.92 µM | TGI (SF-539; read-out: pTGI (converted)): 1.66 µM

COc1cc(/C=C/c2cc(Br)c3c(c2)C[C@@H]2C(C)(C)[C@H](O)CC[C@@]2(C)O3)cc(O)c1C/C=C(\C)CCC=C(C)C
growth at 10 µM (MDA-MB-435 [4]): 109% | growth at 10 µM (HL-60(TB) [5]): 69.7% | growth at 10 µM (UACC-62): 104%

COCc1cc(/C=C/c2cc(O)c(C/C=C(\C)CCC=C(C)C)c(OC)c2)cc2c1O[C@]1(C)CC[C@@H](O)C(C)(C)[C@H]1C2
growth at 10 µM (MDA-MB-435 [4]): 120% | growth at 10 µM (HL-60(TB) [5]): 78.2% | growth at 10 µM (UACC-62): 90.7%
